Laboratory results reported in PubChem BioAssay.
Results filed as inconclusive are left out.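 How the source made its calls, unless noted: active means inhibition over a set limit, the all-compound mean plus 3 SD, in both replicate runs; inconclusive means over that limit in just one replicate run; inactive means at or under that limit in both runs.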

Assays:
[1] = S. cerevisiae growth inhibition in permissive medium (OD615), pilot counter-assay for S. cerevisiae lifespan shortening project, permissive growth control (AID 705;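 active means growth inhibition above 25% in both replicates, a cutoff set 3 SD above the mean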); settings: OD615, 24 h, at 10 µM, stronger effect = higher value
How it was run: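 System – S. cerevisiae with engineered DeaD lifespan system · Buffer or medium – SC raffinose/galactose permissive medium · Schedule – cells pre-grown 4 h, then 24 h compound exposure, 30 °C humidified · Technique – culture turbidity as optical density at 615 nm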

[2] = S. cerevisiae growth inhibition in restrictive medium, OD615, pilot screen, restrictive growth control, yeast lifespan reduction project (AID 706;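 active means growth inhibition above a set limit, 3 SD over mean compound inhibition, in both replicates, cut at about 43% in these data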;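 further: modified DeaD lifespan yeast strain shifted to restrictive glucose medium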); settings: OD615, 48 h, at 10 µM, stronger effect = higher value
How it was run: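 Material: engineered S. cerevisiae DeaD strain / Medium: glucose-based CSMM-D restrictive medium / Compound: single dose of 10 µM compound final, 0.25% DMSO / Timing: 4 h pre-incubation, 48 h exposure at 30 °C / Technique: OD615 absorbance reading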

[3] = doxorubicin toxicity protection in MRP-1 cells – H69AR cells, CellTiter-Glo, duplicate, MRP-1 activator project, pilot screen (AID 807;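 active means viability increase at or above a cutoff of the median across tested compounds plus 3 SD, cut at about 8.5% in these data, passing the limit was not always enough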;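 further: compound pretreatment 18-22 h then 72 h combined with doxorubicin; 0% = doxorubicin alone and 100% = vehicle without doxorubicin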); settings: H69AR viability with doxorubicin, CellTiter-Glo luminescence; at 10 µM; stronger effect = higher value
[4] = viability of HCT116 without oncogenic beta-catenin – human colon tumor cells, pilot screen (AID 823;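 active means cell viability at or below a set limit in both duplicate runs, the limit being the all-compound median minus 4 SD, cut at about 23% in these data, passing the limit was not always enough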;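 further: 0% = wells killed by 20 µM Hyamine and 100% = untreated DMSO cell wells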); settings: HCT116 beta-catenin knockout viability, CellTiter-Glo, 60 h; at 10 µM; stronger effect = lower value
[5] = viability of PTEN-null HCT116 cells – cell-based, HCT116 clonal line, CellTiter-Glo, pilot screen (AID 824;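 active means viability at or below 27.92% in each of two runs, the all-compound median minus 4 SD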;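 further: 0% = 20 µM Hyamine control and 100% = vehicle cell control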); settings: HCT116 PTEN-deleted viability, 60 h, at 10 µM, stronger effect = lower value
[6] = RAM pathway blockade in budding yeast – dse1pr::URA3 reporter, 5-FOA selection, pilot screen (AID 869);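 further: 0% = DMSO wells with no growth and 100% = 10 µM 1-NA-PP1 with full growth; RAM network block rescues cells from 5-FOA so hits raise OD615 growth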; settings: S. cerevisiae dse1pr::URA3 5-FOA growth, OD615, 2 d; at 10 µM; stronger effect = higher value; strain carries analog-sensitive mutant Cbk1 kinase
[7] = RAM signaling pathway blockade in yeast – S. cerevisiae, Pdr1DBD-CYC8 efflux-inhibited sensitized strain, primary screen (AID 1298;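 active means RAM network inhibition above 8.4% in each of two replicates, 3 SD over the compound average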;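 further: 0% = DMSO untreated cells without growth and 100% = 10 µM 1-NA-PP1 full growth; higher means more yeast growth rescued from 5-FOA killing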); settings: S. cerevisiae cbk1-as DSE1-URA3 strain, 5-FOA growth OD615, 2 d; at 50 µM; stronger effect = higher value

COc1ccc(-c2csc(N3CCN(C(=O)c4ccco4)CC3)n2)cc1
inactive: growth inhibition [1] -13% | growth inhibition [2] 19% | viability increase [3] 2.74% | viability [4] 98.5% | viability [5] 85.1% | inhibition [6] 0.95% | RAM network inhibition [7] 2.04%

Cc1ccc2oc3c(c(=O)c2c1)C(c1cccc(Cl)c1)N(CCCN1CCOCC1)C3=O (stereo not drawn)
inactive: growth inhibition [1] -0.165% | growth inhibition [2] 2.74% | viability increase [3] -3.81% | viability [4] 76.8% | viability [5] 79% | inhibition [6] 0.735% | RAM network inhibition [7] 2.4%

CCOc1ccc(N(CC(=O)NCc2ccccc2)S(C)(=O)=O)cc1
inactive: growth inhibition [1] -0.02% | growth inhibition [2] -4.28% | viability increase [3] -1.14% | viability [4] 103% | viability [5] 101% | inhibition [6] 0.535% | RAM network inhibition [7] -0.46%

CC(C)N(Cc1ccccc1)C(=O)c1cnc2n(c1=O)CCS2
inactive: growth inhibition [1] -1.66% | growth inhibition [2] -28.5% | viability increase [3] -2.84% | viability [4] 105% | viability [5] 98.1% | inhibition [6] 1.28% | RAM network inhibition [7] 1.59%

CCOc1ccccc1C(=O)NC1CCN(Cc2nnnn2C2CCCC2)CC1
inactive: growth inhibition [1] -6.12% | growth inhibition [2] -7.94% | viability increase [3] -1.67% | viability [4] 102% | viability [5] 98.9% | inhibition [6] 0.9% | RAM network inhibition [7] 1.76%

Cc1ccc(N2CCN(C(=O)c3ccccc3F)CC2)c(C)c1
inactive: growth inhibition [1] -12.4% | growth inhibition [2] -14.5% | viability increase [3] 2.73% | viability [4] 93.3% | viability [5] 91% | inhibition [6] -0.61% | RAM network inhibition [7] 4.91%

O=C(OCCN1C(=O)c2ccccc2C1=O)c1cc2ccccc2o1
inactive: growth inhibition [1] -11.6% | growth inhibition [2] -4.04% | viability increase [3] 0.07% | viability [4] 97.3% | viability [5] 99.1% | inhibition [6] 2.92% | RAM network inhibition [7] 3.68%

CCc1cc(C(=O)Nc2ccccc2)cs1
inactive: growth inhibition [1] -8.2% | growth inhibition [2] 4.65% | viability increase [3] -0.18% | viability [4] 82.8% | viability [5] 90.9% | inhibition [6] 2.13% | RAM network inhibition [7] -2.13%

COc1cc(CNC(=O)OCC(C)C)cc(OC)c1OC
inactive: growth inhibition [1] -11.4% | growth inhibition [2] -20.8% | viability increase [3] -0.03% | viability [4] 99.7% | viability [5] 99% | inhibition [6] 0.19% | RAM network inhibition [7] -0.93%

O=C(NCC1CCCO1)c1ccc2c(c1)C(=O)N(C1CCCCC1)C2=O (stereo not drawn)
inactive: growth inhibition [1] -10.7% | growth inhibition [2] -6.06% | viability increase [3] 1.19% | viability [4] 100% | viability [5] 91.5% | inhibition [6] 3.77% | RAM network inhibition [7] 3.57%

COc1cccc(/C=C2\N=C(SC)SC2=O)c1OC
inactive: growth inhibition [1] -20.1% | growth inhibition [2] -7.18% | viability increase [3] -3.76% | viability [4] 89.8% | viability [5] 105% | inhibition [6] 3.8% | RAM network inhibition [7] 8.12%

CCn1c(=O)c2cc(C(=O)N3CCN(C(=O)c4ccco4)CC3)sc2c2ccccc21
inactive: growth inhibition [1] -1.96% | growth inhibition [2] -0.815% | viability increase [3] -3.68% | viability [4] 84% | viability [5] 86.3% | inhibition [6] 2.02% | RAM network inhibition [7] 7.64%

CC(CCCC(C)(C)O)NCCO (stereo not drawn)
inactive: growth inhibition [1] -9.36% | growth inhibition [2] -4.3% | viability increase [3] 1.25% | viability [4] 102% | viability [5] 106% | inhibition [6] 2.67% | RAM network inhibition [7] -0.17%

Cc1nc2sc(C(c3cccs3)N3CCN(c4cccc(Cl)c4)CC3)c(O)n2n1 (stereo not drawn)
inactive: growth inhibition [1] -5.61% | growth inhibition [2] 2.47% | viability increase [3] 2.07% | viability [4] 93.7% | viability [5] 83.5% | inhibition [6] 2.32% | RAM network inhibition [7] 5.45%

COCCCNC(=O)CS(=O)Cc1nc(-c2ccccc2C)oc1C (stereo not drawn)
inactive: growth inhibition [1] -4.76% | growth inhibition [2] 18% | viability increase [3] -1.44% | viability [4] 97.9% | viability [5] 102% | inhibition [6] 0.445% | RAM network inhibition [7] 6.27%

CCOc1ccc(C(=O)Nc2c3c(nn2-c2ccc(C)cc2)CS(=O)C3)cc1OCC (stereo not drawn)
inactive: growth inhibition [1] 2.17% | growth inhibition [2] -3.32% | viability increase [3] -1.84% | viability [4] 97.6% | viability [5] 104% | inhibition [6] 2.23% | RAM network inhibition [7] 8.77%

COc1ccc(-c2noc(-c3cccc(OC)c3OC)n2)cc1OC
inactive: growth inhibition [1] -8.92% | growth inhibition [2] -10.4% | viability increase [3] -1.07% | viability [4] 102% | viability [5] 94.3% | inhibition [6] 2.87% | RAM network inhibition [7] 2.97%

O=C1CC(c2cccs2)CC(O)=C1C=NCCN1CCNCC1 (stereo not drawn)
inactive: growth inhibition [1] -11.8% | growth inhibition [2] -6.3% | viability increase [3] -0.54% | viability [4] 98.9% | viability [5] 97.2% | inhibition [6] 0.995% | RAM network inhibition [7] -0.42%

CCCCC(=O)Nc1nc(C)c(C(C)=O)s1
inactive: growth inhibition [1] -13.3% | growth inhibition [2] -2.2% | viability increase [3] 0.48% | viability [4] 98.8% | viability [5] 88.7% | inhibition [6] 1.14% | RAM network inhibition [7] -1%

Cc1ccccc1-n1c(=O)cc(N2CCCCCC2)[nH]c1=O
inactive: growth inhibition [1] -4.08% | growth inhibition [2] -0.93% | viability increase [3] -2.23% | viability [4] 99.9% | viability [5] 98.1% | inhibition [6] 2.07% | RAM network inhibition [7] 6.58%

CC1(C)SCC2C(=O)N3C(CSC3(C)C)C(=O)N21 (stereo not drawn)
inactive: growth inhibition [1] 2.82% | growth inhibition [2] -6.7% | viability increase [3] 0.02% | viability [4] 107% | viability [5] 96.2% | inhibition [6] 1.5% | RAM network inhibition [7] 4.22%

COc1ccc(NC(=O)C2CCN(S(=O)(=O)c3cccnc3)CC2)cc1Cl
inactive: growth inhibition [1] -8.66% | growth inhibition [2] -13.1% | viability increase [3] -3.56% | viability [4] 97.3% | viability [5] 100% | inhibition [6] 1.77% | RAM network inhibition [7] 2.55%

CCOCCOC(=O)C1=C(C)NC2=C(C(=O)CC(c3cccs3)C2)C1c1ccsc1 (stereo not drawn)
inactive: growth inhibition [1] -1.18% | growth inhibition [2] 2.17% | viability increase [3] -1.94% | viability [4] 93.5% | viability [5] 89.2% | inhibition [6] 2.27% | RAM network inhibition [7] 6.89%

Nc1nc2n(n1)C(c1ccccc1Cl)CC(c1ccc(F)cc1)N2 (stereo not drawn)
inactive: growth inhibition [1] 0.695% | growth inhibition [2] 2.18% | viability increase [3] -0.54% | viability [4] 91.6% | viability [5] 88.8% | inhibition [6] 2.58% | RAM network inhibition [7] 0.48%
